The structures appear in SMILES notation. Converted amounts (≈) assume the structure as drawn.

The IC50 is the concentration at which inhibition is half-maximal. A word on the solubility (thermodynamic): it is solubility found after equilibrating the solid with the medium. What is called fraction unbound is free concentration divided by total concentration. The clearance is the volume of plasma or blood freed of the substance per unit of time. Broadly, the half-life is the time needed for the level to fall by half in the phase considered. What is called bioavailability is the share of a dose that reaches the circulation, judged against a reference dose that is usually intravenous. As a reminder, the IC10 is the concentration needed for an effect of 10%. Broadly, the EC50 is the concentration at which the effect is half-maximal.

Data set [1] can be described thus: Inhibition of full-length myosin ATPase activity in bovine cardiac myofibrils. It counts as subcellular, Bos taurus, Heart. The gist of the method:
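Bovine cardiac myofibril ATPase assay run at a calcium level giving 75% of maximal activity.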

Data set [2] is described as follows: Solubility of the compound at pH 6.8 by shake flask method. The data set is classed as physicochemical. As to conditions: buffer. The method, boiled down: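 Shake-flask solubility at pH 6.8; solid form not characterized.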
The nature of data set [3]: Metabolic stability in rat liver microsomes assessed as intrinsic clearance measured upto 90mins by HPLC/MS/MS analysis. The conditions noted are these: read-out: CLH. It counts as ADME, Microsome. A general note: Liver microsomes are a subcellular fraction often used to study metabolism.
Data set [4] is described as follows: Metabolic stability in human liver microsomes assessed as intrinsic clearance measured upto 90mins by HPLC/MS/MS analysis. As to conditions: read-out: CLH. It counts as ADME, Microsome.
Data set [5] is described as follows: Plasma protein binding in rat plasma assessed as unbound concentration at 5 uM incubated for 6 hrs by HPLC analysis. The data set is classed as ADME, cell-free.
Data set [6] can be described thus: Unbound clearance in Sprague-Dawley rat at 0.5 mg/kg. It counts as ADME, organism-based. The conditions noted are these: in vivo. The method, boiled down: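 Rat in vivo clearance at a 0.5 mg/kg dose was divided by the rat plasma free fraction to give unbound clearance.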
Data set [7] can be described thus: Plasma protein binding in rat assessed as unbound fraction. The data set is classed as ADME, cell-free.
Data set [8] can be described thus: Plasma protein binding in human assessed as unbound fraction. It counts as ADME, cell-free.
Data set [9] is described as follows: Clearance in Sprague-Dawley rat at 1 mg/kg. It counts as ADME, organism-based. The conditions noted are these: in vivo. The method, boiled down:
(§1)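 Rat PK with iv and po administration at 1 mg/kg. Clearance and half-life came from the iv arm, and bioavailability from the iv/po comparison.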

Data set [10] can be described thus: Half life in Sprague-Dawley rat at 1 mg/kg. It counts as ADME, organism-based. The conditions noted are these: in vivo. The method, boiled down: as §1
Data set [11] is described as follows: Clearance in Sprague-Dawley rat at 1 mg/kg. As to conditions: in vivo.
Data set [12] is described as follows: Bioavailability in Sprague-Dawley rat at 2 to 6 mg/kg, po and 1 mg/kg, iv. The conditions noted are these: in vivo.
A short description of data set [13]: Oral bioavailability in Sprague-Dawley rat at 2 mg/kg. The conditions noted are these: in vivo. It counts as ADME, organism-based. The gist of the method: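 Multi-species PK study in male animals, n = 3 per group (dog IV arm n = 2). Iv and oral dosing with plasma concentration–time profiles yielding Cmax, tmax, AUC0–t, CL, Vss, t1/2 and F.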
Data set [14] relates to Rattus norvegicus. Put plainly: Anti-hypertrophic cardiomyopathy in Sprague-Dawley rat assessed as reduction in fractional shortening at 4 mg/kg, po measured upto 24 hrs by echocardiography relative to control. The data set is classed as functional. Also noted: scale not given: the % may be the effect or the level left. As to conditions: time hrs <=24. The method, boiled down: (§2)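 Normal Sprague–Dawley rats were given single oral doses of 0.5–4 mg/kg. Left ventricular dimensions and fractional shortening were measured by echocardiography at selected time points over 24 h, relative to vehicle treatment.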

Data set [15] has as its system Rattus norvegicus. The data set can be described thus: Anti-hypertrophic cardiomyopathy in po dosed Sprague-Dawley rat assessed as reduction in fractional shortening measured upto 24 hrs by echocardiography. The data set is classed as functional, organism-based. The gist of the method:
as §2

Data set [16] can be described thus: Ratio of IC50 to IC10 for anti-hypertrophic cardiomyopathy in po dosed Sprague-Dawley rat assessed as reduction in fractional shortening measured upto 24 hrs by echocardiography. It counts as functional. As to conditions: time hrs <=24. The gist of the method: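 Sprague–Dawley rats received single oral doses from 0.5 to 4 mg/kg. LV dimensions and fractional shortening were read by echocardiography at set times over 24 h, with blood drawn at each reading for compound level. Concentrations giving 50% and 10% FS reduction were derived, and their IC50/IC10 ratio was calculated.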

Data set [17] has as its target CYP3A4 (Homo sapiens, UniProt P08684). The data set can be described thus: Induction of CYP3A4 in human hepatocytes assessed as mRNA expression incubated for 3 days by RT-RTPCR analysis. The data set is classed as ADME, cell-based, Hepatocyte. The gist of the method: (§3)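 Cryopreserved plateable human primary hepatocytes from three separate donors were tested at concentrations up to 50 μM. The end point was CYP mRNA level, with induction judged against predetermined cutoff values (2-fold).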

Data set [18] concerns the target T1, Cytochrome P450 2B6 (Homo sapiens, UniProt P20813).
T1 sequence (P20813 whole entry): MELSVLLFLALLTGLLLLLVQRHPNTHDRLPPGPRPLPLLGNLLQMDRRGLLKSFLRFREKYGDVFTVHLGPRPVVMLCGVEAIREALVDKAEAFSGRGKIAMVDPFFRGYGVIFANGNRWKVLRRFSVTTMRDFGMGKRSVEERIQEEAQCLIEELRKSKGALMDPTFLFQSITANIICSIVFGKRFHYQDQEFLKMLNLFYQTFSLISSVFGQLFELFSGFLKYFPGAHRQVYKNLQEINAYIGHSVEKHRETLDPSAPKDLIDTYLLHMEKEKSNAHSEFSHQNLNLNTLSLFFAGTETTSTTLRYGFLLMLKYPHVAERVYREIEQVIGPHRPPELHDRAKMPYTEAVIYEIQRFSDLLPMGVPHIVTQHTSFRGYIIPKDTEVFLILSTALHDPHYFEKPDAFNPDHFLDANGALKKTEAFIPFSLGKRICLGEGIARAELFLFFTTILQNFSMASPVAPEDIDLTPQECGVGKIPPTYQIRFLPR
The data set can be described thus: Induction of CYP2B6 in human hepatocytes assessed as mRNA expression incubated for 3 days by RT-RTPCR analysis. The data set is classed as ADME, cell-based. As to conditions: hepatocyte. The method, boiled down: as §3

Data set [19] can be described thus: Half life in human. It counts as ADME.

CYP3A4, sequence (P08684 whole entry): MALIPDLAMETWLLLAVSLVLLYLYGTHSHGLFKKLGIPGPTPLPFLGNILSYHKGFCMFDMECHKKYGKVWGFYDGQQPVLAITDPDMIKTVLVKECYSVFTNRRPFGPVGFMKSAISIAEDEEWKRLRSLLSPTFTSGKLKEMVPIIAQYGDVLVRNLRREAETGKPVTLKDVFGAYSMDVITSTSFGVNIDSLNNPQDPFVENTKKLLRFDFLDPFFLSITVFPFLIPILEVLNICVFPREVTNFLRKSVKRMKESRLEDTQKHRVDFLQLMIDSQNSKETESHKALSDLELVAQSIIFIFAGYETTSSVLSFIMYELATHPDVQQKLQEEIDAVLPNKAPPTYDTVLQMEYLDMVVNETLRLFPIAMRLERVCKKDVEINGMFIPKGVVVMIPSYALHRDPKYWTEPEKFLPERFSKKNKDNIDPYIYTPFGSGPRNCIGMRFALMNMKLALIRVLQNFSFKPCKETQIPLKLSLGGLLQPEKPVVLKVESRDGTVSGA

For the molecule `Cn1cc(C(=O)N[C@@H]2CCc3cc(-c4noc(C5CCC5)n4)ccc32)cn1`, in data set [1], it took 3200 nM to reach half-maximal inhibition (IC50). In data set [2], the thermodynamic solubility was 14 µM (≈ 5.09 µg/mL).

Turning to `Cc1nc(-c2ccc3c(c2)CC[C@H]3NC(=O)c2cnn(C)c2)no1`, it took 4400 nM to reach half-maximal inhibition in [1] (IC50). Besides, the CLint scaled is below 21 mL/min/kg in data set [3] and below 11 mL/min/kg in data set [4]. In addition, the fraction unbound at 6 h, 5 µM in [5] is 0.065. Further, in [6], the CL free is 32.3 mL/min/kg. The figures for the unbound share (fraction unbound) in [7] and in data set [8] were 0.065 and 0.14, respectively. The molecule also returned a solubility (thermodynamic) in data set [2] of 86 µM (≈ 27.8 µg/mL).

Take `Cc1nc(-c2ccc3c(c2)CC[C@@H]3NC(=O)c2cnn(C)c2)no1`: the IC50 in data set [1] was above 39000 nM. Moreover, the values for the CLint scaled in data set [3] and in [4] were below 21 mL/min/kg and below 11 mL/min/kg, respectively. The fraction unbound at 6 h, 5 µM in [5] was determined as 0.15. Also, in data set [6], the CL free turned out to be 395 mL/min/kg.

In the case of `CCc1nc(-c2ccc3c(c2)CC[C@H]3NC(=O)c2nnn(C)n2)no1`, the IC50 in [1] is 900 nM. The CLint scaled was below 21 mL/min/kg in [3] and below 11 mL/min/kg in data set [4]. Besides, in [5], the fraction unbound at 6 h, 5 µM turned out to be 0.29. In addition, in data set [7], the fraction unbound was found to be 0.11. For the same molecule, the clearance in data set [9] and in [11] was 20 mL/min/kg throughout. In addition, the half-life in [10] was 6.3 h. For the same molecule, in data set [12], the bioavailability worked out at 53%.

`Cn1cc(C(=O)N[C@@H]2CCc3cc(-c4noc(C5CC5)n4)ccc32)cn1`: the IC50 in data set [1] is 2700 nM. The unbound share (fraction unbound) in data set [7] worked out at 0.042; in data set [8] it was 0.056. The molecule further displayed a solubility (thermodynamic) in data set [2] of 33 µM (≈ 11.5 µg/mL).

In turn, `Cn1nnc(C(=O)N[C@@H]2CCc3cc(-c4noc(C5CC5)n4)ccc32)n1` had an IC50 in data set [1] of 1000 nM. Further, the results for the CLint scaled in data set [3] and in [4] were below 21 mL/min/kg and below 11 mL/min/kg, respectively. The fraction unbound at 6 h, 5 µM in data set [5] is 0.12. In [7], the fraction unbound was determined as 0.077. Moreover, the clearance in [9] and in [11] was 5 mL/min/kg each time. Further, the half-life in data set [10] is 17.8 h. Besides, the bioavailability in data set [13] is 100%.

Take `CC(C)n1c(=O)cc(N[C@@H](C)c2ccccc2)[nH]c1=O` [MAVACAMTEN]: the Activity in data set [14] was found to be 80%. The IC10 in data set [15] (Rattus norvegicus, Sprague-Dawley, 24 h) came to 600 nM. For the same molecule, in data set [15] (time hrs <=24), the IC50 is 1700 nM. For the same molecule, the Ratio in [16] stood at 2.8. Also, the EC50 at 3 days in [17] is 2200 nM. Also, the EC50 in data set [18] worked out at 5100 nM. Moreover, the half-life in [19] was 216 h.

In the case of `Cn1cc(C(=O)N[C@@H]2CCc3cc(-c4noc(C(F)F)n4)ccc32)cn1`, the midpoint of inhibition in [1], the IC50, lay at 2400 nM. Besides, the CLint scaled in [3] is below 21 mL/min/kg; in [4] it was below 11 mL/min/kg. In addition, the fraction unbound at 6 h, 5 µM in data set [5] is 0.024. Besides, the figures for the free fraction (fraction unbound) in data set [7] and in data set [8] were 0.024 and 0.057, respectively. In data set [2], this molecule registered a thermodynamic solubility of 37 µM (≈ 13.3 µg/mL).

For the molecule `COCc1nc(-c2ccc3c(c2)CC[C@H]3NC(=O)c2cnn(C)c2)no1`, in data set [1], the 50% inhibitory concentration (IC50) turned out to be 6800 nM. In addition, the CLint scaled is below 21 mL/min/kg in data set [3] and below 11 mL/min/kg in data set [4]. In addition, in [5], the fraction unbound at 6 h, 5 µM came out at 0.082. Besides, the fraction unbound in data set [7] stood at 0.082; in [8] it was 0.12. Further, the solubility (thermodynamic) in data set [2] turned out to be 63 µM (≈ 22.3 µg/mL).
